Compound activity as filed in PubChem BioAssay.
Hits are enriched below; roughly 0.9% of the tested compounds scored in any of these assays.
ABCG2 inh: blocks JC-1 efflux by human ABCG2 transporter; hit rate 0.1% among 190,000; Q9UNQ0; AID 1325; inhibition, % at 6.6 µM; IgMXP3 cells, flow cytometry;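 active means inhibition above 80%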;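 further: 0% = DMSO and 100% = nicardipine control wells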
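Assay system – ABCG2 IgMXP3 and barcoded ABCB1 CCRF-Adr cell mix · Input – 3 million cells/mL in well · Reagent – JC-1 fluorescent substrate · Compound – single test compound dose, 6.6 µM final · Timing – 10 min exposure at 25 °C with rotation, no wash · Detection – flow cytometry of retained JC-1 fluorescence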
RGS7-Gao reg: regulators of human RGS7-Galphao interaction; P09471; Multiplexed bead flow cytometry, RGS7-Galphao binding; actives lie on both sides; binding response (% of control), % at 10 µM; hit rate 0.35% among 220,000; AID 1439; in the data active means binding response below about 49% or above about 150%;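 further: fluorescent Galphao held in activated GDP-AlF4 state binding bead-coupled RGS7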
RGS8-Gao reg: modulates binding of RGS8 to human Galphao; P09471; multiplexed bead flow cytometry; actives lie on both sides; response (percent of control binding), % at 10 µM; hit rate 0.34% among 220,000; in the data active means response below about 60% or above about 140%; inactive means in between;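 further: Galphao activated as the GDP aluminium fluoride complex binding bead-coupled RGS8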
RGS4-Gao reg: modulates binding of RGS4 to human Galphao; binding response (% of control), % at 10 µM; Multiplexed bead flow cytometry; actives lie on both sides; hit rate 0.33% among 220,000; in the data active means binding response below about 49% or above about 150%; inactive means in between;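 further: fluorescent Galphao activated with aluminum fluoride binding bead-coupled RGS4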
ABCB1 inh: inhibitors of human ABCB1 transporter, ABCG2 counter-screen; P08183; inhibition, % at 6.6 µM; hit rate 0.067% among 190,000; CCRF-Adr cells, JC-1 efflux, flow cytometry; in the data active means inhibition above about 40%;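 further: 0% = vehicle and 100% = reference inhibitor; higher value means more JC-1 retained so stronger ABCB1 efflux block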
Target sequence (P08183 whole entry, looked up): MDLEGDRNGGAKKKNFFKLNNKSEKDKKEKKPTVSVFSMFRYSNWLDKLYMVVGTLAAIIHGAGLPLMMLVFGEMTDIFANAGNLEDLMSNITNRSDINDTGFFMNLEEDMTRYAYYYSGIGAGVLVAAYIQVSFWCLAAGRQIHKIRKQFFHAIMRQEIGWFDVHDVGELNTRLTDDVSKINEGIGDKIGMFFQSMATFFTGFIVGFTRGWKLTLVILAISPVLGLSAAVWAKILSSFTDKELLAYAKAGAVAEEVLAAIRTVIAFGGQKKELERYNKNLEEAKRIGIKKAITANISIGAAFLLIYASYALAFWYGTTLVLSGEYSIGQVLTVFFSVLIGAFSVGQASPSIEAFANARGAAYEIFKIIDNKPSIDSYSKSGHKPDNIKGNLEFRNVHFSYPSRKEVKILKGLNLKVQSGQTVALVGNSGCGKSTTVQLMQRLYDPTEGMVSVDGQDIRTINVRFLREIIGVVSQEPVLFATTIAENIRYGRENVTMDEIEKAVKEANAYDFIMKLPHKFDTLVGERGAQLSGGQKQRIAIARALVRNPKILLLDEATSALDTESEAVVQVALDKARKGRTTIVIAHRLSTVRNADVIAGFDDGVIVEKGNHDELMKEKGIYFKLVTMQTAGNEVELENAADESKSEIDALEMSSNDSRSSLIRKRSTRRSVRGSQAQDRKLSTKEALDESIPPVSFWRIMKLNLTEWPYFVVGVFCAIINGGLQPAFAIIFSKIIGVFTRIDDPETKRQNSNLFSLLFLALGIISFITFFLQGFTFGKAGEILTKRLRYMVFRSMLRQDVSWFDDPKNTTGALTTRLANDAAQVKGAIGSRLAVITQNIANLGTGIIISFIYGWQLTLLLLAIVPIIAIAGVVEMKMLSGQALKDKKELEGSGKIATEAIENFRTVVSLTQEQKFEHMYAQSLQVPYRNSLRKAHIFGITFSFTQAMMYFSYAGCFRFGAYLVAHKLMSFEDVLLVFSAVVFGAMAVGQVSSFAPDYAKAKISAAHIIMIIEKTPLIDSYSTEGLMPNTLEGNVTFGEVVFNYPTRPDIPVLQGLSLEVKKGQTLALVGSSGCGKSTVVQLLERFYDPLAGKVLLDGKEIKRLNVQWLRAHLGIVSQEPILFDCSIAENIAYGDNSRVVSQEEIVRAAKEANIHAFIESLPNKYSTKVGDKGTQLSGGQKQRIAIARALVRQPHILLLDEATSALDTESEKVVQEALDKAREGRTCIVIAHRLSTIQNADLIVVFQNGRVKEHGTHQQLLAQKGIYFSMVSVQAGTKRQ
RGS16-Gao HTS: regulators of human RGS16-Galphao interaction; O15492+P09471; bead-based flow cytometry RGS16-Galphao binding, fluorescence; actives lie on both sides; binding response (% of control), % at 10 µM; hit rate 0.38% among 220,000;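 further: Galphao activated by GDP with aluminum fluoride before binding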
RGS-Gao: modulates binding between human RGS4 and Galphao; shares compounds with RGS16-Gao HTS; multiplexed bead flow cytometry, RGS–Galpha-o binding; RGS4–Galpha-o binding response, % at 10 µM; hit rate 99% among 1,600; AID 1504;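 further: fluorescently labeled Galpha-o bound to GDP with aluminium fluoride binding biotinylated RGS beads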
Biotin-avidin: interferes with biotinylated probe binding to avidin beads; streptavidin beads, fluorescein-biotin binding, flow cytometry; inhibition, % at 10 µM; AID 1783; 1,700 tested, under 10 active; shares compounds with RGS16-Gao HTS;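 active means inhibition above 50%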;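 further: median green fluorescence of gated singlet beads compared with DMSO control wells; 0% = DMSO wells and 100% = complete loss of bead fluorescence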
RGS8-Gao confirm: RGS8-Galphao interaction regulation, single point confirmation. AID 1836. bead-based flow cytometry RGS8-Galphao binding, fluorescence; actives lie on both sides. binding response (% of control), % at 10 µM. hit rate 3% among 1,700. shares compounds with RGS16-Gao HTS; in the data active means binding response below about 72% or above about 130%; inactive means in between;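 further: Galphao activated as GDP AlF4 complex before binding bead RGS8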
RGS7-Gao single: confirmation of regulators of human RGS7-Galphao interaction; bead-based flow cytometry RGS7-Galphao binding; actives lie on both sides; shares compounds with RGS16-Gao HTS; hit rate 7.8% among 1,700; response (percent of control binding), % at 10 µM; in the data active means response below about 75% or above about 130%; inactive means in between;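 further: fluorescent Galphao activated with GDP and aluminum fluoride binding bead-coupled RGS7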
RGS16-Gao conf: RGS16-Galphao interaction regulation, single point confirmation. shares compounds with RGS16-Gao HTS. bead-based flow cytometry, RGS16-Galphao binding; actives lie on both sides. response (% of control binding), % at 10 µM. hit rate 4% among 1,700; in the data active means response below about 74% or above about 130%; inactive means in between;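 further: Galphao activated as the GDP aluminium fluoride complex binding bead-coupled RGS16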
RGS4-Gao confirm: confirmation of regulators of human RGS4-Galphao interaction; shares compounds with RGS16-Gao HTS; RGS4-Galphao binding, multiplexed bead flow cytometry; actives lie on both sides; binding response (% of control), % at 10 µM; hit rate 4% among 1,700; AID 1840; in the data active means binding response below about 74% or above about 130%; inactive means in between
RGS19-Gao conf: confirmation of regulators of human RGS19-Galphao interaction | shares compounds with RGS16-Gao HTS | hit rate 5% among 1,700 | bead-based flow cytometry RGS19-Galphao binding; actives lie on both sides | response (percent of control binding), % at 10 µM; in the data active means response below about 50% or above about 160%; inactive means in between;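 further: 100% = no compound control and 0% = blank background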
Active calls of the source: *; i = inactive; ? = inconclusive; · = no result given; [ ] = remark or other dose. Unless noted, how the calls were made is not given here.

SMILES	ABCG2 inh	RGS7-Gao reg	RGS8-Gao reg	RGS4-Gao reg	ABCB1 inh	RGS16-Gao HTS	RGS-Gao	Biotin-avidin	RGS8-Gao confirm	RGS7-Gao single	RGS16-Gao conf	RGS4-Gao confirm	RGS19-Gao conf
CCCCC(C(=O)NC(=O)NCc1ccccc1)N1C(=O)c2ccccc2C1=O (configuration not stated)	9	97	104	102	2	107	·	·	·	·	·	·	·
NC(CC(=O)O)c1ccc(Br)cc1 (configuration not stated)	1	105	125	107	0	179*[activator]	107*	0	102	103	102	103	104
COC(=O)C(NC(C)=O)(Nc1nc2ccc(S(C)(=O)=O)cc2s1)C(F)(F)F (configuration not stated)	3	94	92	97	1	-18*	97*	·	·	·	·	·	·
Clc1ccc(N/N=C/c2ccncc2)cc1Cl	30	113	128	109	1	199*[activator]	109*	0	100	103	102	103	99
COc1ccc(CNC(=O)c2ccc(Br)cc2)cc1	2	101	106	100	0	100	·	·	·	·	·	·	·
Cc1ccc(S(=O)(=O)/N=C(/Nc2ccc3[nH]c(=O)[nH]c3c2)c2ccc(F)cc2)cc1	3	152*[activator]	99	104	1	100	104*	-1	107	102	117	105	116
O=C(NCc1ccccn1)NC1CCCCC1	2	99	101	102	0	95	·	·	·	·	·	·	·
CCOc1ccccc1OCCCCN1CCCC1	3	96	100	99	1	100	·	·	·	·	·	·	·
CC(C)Cn1ccc(=O)n(CC(C)C)c1=O	9	103	102	99	0	107	·	·	·	·	·	·	·
COc1ccccc1OCCOCCOc1ccc(C)cc1[N+](=O)[O-]	·	122	130	116	·	295*[activator]	116*	-1	99	100	99	98	113
NC(=O)C1CCN(C2=C(NS(=O)(=O)c3ccccc3)C(=O)c3ccccc3C2=O)CC1	·	?	19*	26*	·	16*	·	0	108	99	112	107	113
CC(=O)Nc1ccccc1C(=O)C(=O)NCCc1ccccc1	4	102	92	84	1	83	·	·	·	·	·	·	·
CC(C)(C)NS(=O)(=O)c1ccc(CCC(=O)N2CCCC2)cc1	1	101	105	101	0	111	·	·	·	·	·	·	·
CCOC(=O)c1ccc(NC(=O)N2CCN(C(=O)c3ccco3)CC2)cc1	3	102	101	96	1	100	·	·	·	·	·	·	·
O=C(CSc1nc2ccccc2s1)NCc1ccc2c(c1)OCO2	-4	106	104	102	0	105	·	·	·	·	·	·	·
